Measurements as given in ChEMBL document CHEMBL1123924, “Structure-activity studies of antagonists of luteinizing hormone-releasing hormone with emphasis on the amino-terminal region” (1987).
Non-standard residues stand in square brackets, D forms with d. Residues, ends and D or L forms follow the SMILES beside them. d(hArg(Et2)) = CCN=C(NCC)NCCCC[C@@H](N)C(=O)O; dPhe(4-Cl) = N[C@H](Cc1ccc(Cl)cc1)C(=O)O; d2Nal = N[C@H](Cc1ccc2ccccc2c1)C(=O)O

How the values were obtained:
Type in all cases: functional
[1] = organism: Rattus norvegicus; assay: Antiovulatory activity was expressed as the percentage of 8 rats blocked at a dose 1 ug.
Outline: (§1)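 Sprague-Dawley rats given peptide by subcutaneous injection at noon on the day of proestrus, in 40% propane-1,2-diol–0.9% saline vehicle. Oviducts examined for ova the following day.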

[2] = organism: Rattus norvegicus; assay: Antiovulatory activity was expressed as the percentage of 8 rats blocked at a dose 7.5 ug.; outline: as §1
[3] = organism: Rattus norvegicus; assay: Antiovulatory activity was expressed as the percentage of 10 rats blocked at a dose 0.5 ug.; outline: as §1
[4] = organism: Rattus norvegicus; assay: Antiovulatory activity was expressed as the percentage of 10 rats blocked at a dose 1 ug.; outline: as §1
[5] = organism: Rattus norvegicus; assay: Antiovulatory activity was expressed as the percentage of 10 rats blocked at a dose 3 ug.; outline: as §1
[6] = organism: Rattus norvegicus; assay: Antiovulatory activity was expressed as the percentage of 11 rats blocked at a dose 1 ug.; outline: as §1
[7] = organism: Rattus norvegicus; assay: Antiovulatory activity was expressed as the percentage of 8 rats blocked at a dose 3 ug.; outline: as §1
[8] = organism: Rattus norvegicus; assay: Antiovulatory activity was expressed as the percentage of 9 rats blocked at a dose 7.5 ug.; outline: as §1
[9] = organism: Rattus norvegicus; assay: Antiovulatory activity was expressed as the percentage of 9 rats blocked at a dose 1 ug.; outline: as §1
[10] = organism: Rattus norvegicus; assay: Antiovulatory activity was expressed as the percentage of 9 rats blocked at a dose 3 ug.; outline: as §1
[11] = organism: Rattus norvegicus; assay: Antiovulatory activity was expressed as the percentage of 11 rats blocked at a dose 0.5 ug.; outline: as §1
[12] = organism: Rattus norvegicus; assay: Antiovulatory activity was expressed as the percentage of 10 rats blocked at a dose 1.5 ug.; outline: as §1
[13] = organism: Rattus norvegicus; assay: Antiovulatory activity was expressed as the percentage of 16 rats blocked at a dose 1 ug.; outline: as §1
[14] = organism: Rattus norvegicus; assay: Antiovulatory activity was expressed as the percentage of 7 rats blocked at a dose 3 ug.; outline: as §1
[15] = organism: Rattus norvegicus; assay: Antiovulatory activity was expressed as the percentage of 13 rats blocked at a dose 1 ug.; outline: as §1

CC(=O)N[C@H](Cc1ccc2ccccc2c1)C(=O)N[C@H](Cc1ccc(O)cc1)C(=O)N[C@H](Cc1ccc(O)cc1)C(=O)N[C@@H](CO)C(=O)N[C@@H](Cc1ccc(O)cc1)C(=O)N[C@H](CCCN=C(N)N)C(=O)N[C@@H](Cc1ccccc1)C(=O)N[C@@H](CCCN=C(N)N)C(=O)N1CCC[C@H]1C(=O)N[C@H](C)C(N)=O
Antiovulatory activity [1]: 0%

CC(=O)N[C@H](Cc1ccc(Cl)cc1)C(=O)N[C@H](Cc1ccc(Cl)cc1)C(=O)N[C@H](Cc1c[nH]c2ccccc12)C(=O)N[C@@H](CO)C(=O)N[C@@H](Cc1ccc(O)cc1)C(=O)N[C@H](Cc1ccc2ccccc2c1)C(=O)N[C@@H](Cc1ccccc1)C(=O)N[C@@H](CCCN=C(N)N)C(=O)N1CCC[C@H]1C(=O)N[C@H](C)C(N)=O
Antiovulatory activity [2]: 0%

CC(=O)N[C@H](Cc1ccc2ccccc2c1)C(=O)N[C@H](Cc1ccccc1)C(=O)N[C@H](Cc1ccccc1)C(=O)N[C@@H](CO)C(=O)N[C@@H](Cc1ccc(O)cc1)C(=O)N[C@H](CCCN=C(N)N)C(=O)N[C@@H](CC1CCCCC1)C(=O)N[C@@H](CCCN=C(N)N)C(=O)N1CCC[C@H]1C(=O)N[C@H](C)C(N)=O
Antiovulatory activity [3]: 80%

CC(=O)N[C@H](Cc1ccc(Cl)cc1)C(=O)N[C@H](Cc1ccc(Cl)cc1)C(=O)N[C@H](Cc1c[nH]c2ccccc12)C(=O)N[C@@H](CO)C(=O)N[C@@H](Cc1ccc(O)cc1)C(=O)N[C@H](CCCN=C(N)N)C(=O)N[C@@H](Cc1ccccc1)C(=O)N[C@@H](CCCN=C(N)N)C(=O)N1CCC[C@H]1C(=O)N[C@H](C)C(N)=O (HELM PEPTIDE1{[ac].[O=C([C@@H](Cc1ccc(Cl)cc1)N[*:1])[*:2]].[O=C([C@@H](Cc1ccc(Cl)cc1)N[*:1])[*:2]].[dW].S.Y.[dR].F.R.P.[dA].[am]}$$$$V2.0)
Antiovulatory activity [4]: 70% | Antiovulatory activity [5]: 100%

CC(=O)N[C@H](Cc1ccc2ccccc2c1)C(=O)N[C@H](Cc1ccc2ccccc2c1)C(=O)N[C@H](Cc1ccc(O)cc1)C(=O)N[C@@H](CO)C(=O)N[C@@H](Cc1ccc(O)cc1)C(=O)N[C@H](CCCN=C(N)N)C(=O)N[C@@H](Cc1ccccc1)C(=O)N[C@@H](CCCN=C(N)N)C(=O)N1CCC[C@H]1C(=O)N[C@H](C)C(N)=O
Antiovulatory activity [6]: 9% | Antiovulatory activity [7]: 38% | Antiovulatory activity [8]: 100%

CC(=O)N[C@H](Cc1ccc2ccccc2c1)C(=O)N[C@H](Cc1ccc(Cl)cc1)C(=O)N[C@H](Cc1ccccc1)C(=O)N[C@@H](CO)C(=O)N[C@@H](Cc1ccc(O)cc1)C(=O)N[C@H](CCCN=C(N)N)C(=O)N[C@@H](Cc1ccccc1)C(=O)N[C@@H](CCCN=C(N)N)C(=O)N1CCC[C@H]1C(=O)N[C@H](C)C(N)=O
Antiovulatory activity [3]: 10% | Antiovulatory activity [9]: 56%

CC(=O)N[C@H](Cc1ccc2ccccc2c1)C(=O)N[C@H](Cc1ccc2ccccc2c1)C(=O)N[C@H](Cc1ccc2ccccc2c1)C(=O)N[C@@H](CO)C(=O)N[C@@H](Cc1ccc(O)cc1)C(=O)N[C@H](CCCN=C(N)N)C(=O)N[C@@H](Cc1ccccc1)C(=O)N[C@@H](CCCN=C(N)N)C(=O)N1CCC[C@H]1C(=O)N[C@H](C)C(N)=O
Antiovulatory activity [10]: 15%

CC(=O)N[C@H](Cc1ccc2ccccc2c1)C(=O)N[C@H](Cc1ccc(Cl)cc1)C(=O)N[C@H](Cc1c[nH]c2ccccc12)C(=O)N[C@@H](CO)C(=O)N[C@@H](Cc1ccc(O)cc1)C(=O)N[C@H](CCCN=C(N)N)C(=O)N[C@@H](Cc1ccccc1)C(=O)N[C@@H](CCCN=C(N)N)C(=O)N1CCC[C@H]1C(=O)N[C@H](C)C(N)=O (HELM PEPTIDE1{[ac].[O=C([C@@H](Cc1ccc2ccccc2c1)N[*:1])[*:2]].[O=C([C@@H](Cc1ccc(Cl)cc1)N[*:1])[*:2]].[dW].S.Y.[dR].F.R.P.[dA].[am]}$$$$V2.0)
Antiovulatory activity [11]: 64%

CC(=O)N[C@H](Cc1ccc2ccccc2c1)C(=O)N[C@H](Cc1ccc(Cl)cc1)C(=O)N[C@H](Cc1ccc(Cl)cc1)C(=O)N[C@@H](CO)C(=O)N[C@@H](Cc1ccc(O)cc1)C(=O)N[C@H](CCCN=C(N)N)C(=O)N[C@@H](Cc1ccccc1)C(=O)N[C@@H](CCCN=C(N)N)C(=O)N1CCC[C@H]1C(=O)N[C@H](C)C(N)=O
Antiovulatory activity [7]: 63% | Antiovulatory activity [1]: 0%

CC(=O)N[C@H](Cc1ccc(Cl)cc1)C(=O)N[C@H](Cc1ccc(Cl)cc1)C(=O)N[C@H](Cc1c[nH]c2ccccc12)C(=O)N[C@@H](CO)C(=O)N[C@@H](Cc1ccc(O)cc1)C(=O)N[C@H](CCCN=C(N)N)C(=O)N[C@@H](CC(C)C)C(=O)N[C@@H](CCCN=C(N)N)C(=O)N1CCC[C@H]1C(=O)N[C@H](C)C(N)=O (HELM PEPTIDE1{[ac].[O=C([C@@H](Cc1ccc(Cl)cc1)N[*:1])[*:2]].[O=C([C@@H](Cc1ccc(Cl)cc1)N[*:1])[*:2]].[dW].S.Y.[dR].L.R.P.[dA].[am]}$$$$V2.0)
Antiovulatory activity [12]: 10% | Antiovulatory activity [10]: 67%

CC(=O)N[C@H](Cc1ccc2ccccc2c1)C(=O)N[C@H](Cc1ccc2ccccc2c1)C(=O)N[C@H](Cc1c(F)c(F)c(F)c(F)c1F)C(=O)N[C@@H](CO)C(=O)N[C@@H](Cc1ccc(O)cc1)C(=O)N[C@H](CCCN=C(N)N)C(=O)N[C@@H](Cc1ccccc1)C(=O)N[C@@H](CCCN=C(N)N)C(=O)N1CCC[C@H]1C(=O)N[C@H](C)C(N)=O
Antiovulatory activity [8]: 0%

CC(=O)N[C@H](Cc1ccccc1)C(=O)N[C@H](Cc1ccccc1)C(=O)N[C@H](Cc1ccccc1)C(=O)N[C@@H](CO)C(=O)N[C@@H](Cc1ccc(O)cc1)C(=O)N[C@H](CCCN=C(N)N)C(=O)N[C@@H](Cc1ccccc1)C(=O)N[C@@H](CCCN=C(N)N)C(=O)N1CCC[C@H]1C(=O)N[C@H](C)C(N)=O
Antiovulatory activity [7]: 0%

CC(=O)N[C@H](Cc1ccc(Cl)cc1)C(=O)N[C@H](Cc1ccccc1)C(=O)N[C@H](Cc1ccccc1)C(=O)N[C@@H](CO)C(=O)N[C@@H](Cc1ccc(O)cc1)C(=O)N[C@H](CCCN=C(N)N)C(=O)N[C@@H](Cc1ccccc1)C(=O)N[C@@H](CCCN=C(N)N)C(=O)N1CCC[C@H]1C(=O)N[C@H](C)C(N)=O
Antiovulatory activity [7]: 63%

CC(=O)N[C@H](Cc1ccc2ccccc2c1)C(=O)N[C@H](Cc1ccc2ccccc2c1)C(=O)N[C@H](Cc1c[nH]cn1)C(=O)N[C@@H](CO)C(=O)N[C@@H](Cc1ccc(O)cc1)C(=O)N[C@H](CCCN=C(N)N)C(=O)N[C@@H](Cc1ccccc1)C(=O)N[C@@H](CCCN=C(N)N)C(=O)N1CCC[C@H]1C(=O)N[C@H](C)C(N)=O
Antiovulatory activity [5]: 0%

CC(=O)N[C@H](Cc1ccc2ccccc2c1)C(=O)N[C@H](Cc1ccc(O)cc1)C(=O)N[C@H](Cc1ccccc1)C(=O)N[C@@H](CO)C(=O)N[C@@H](Cc1ccc(O)cc1)C(=O)N[C@H](CCCN=C(N)N)C(=O)N[C@@H](Cc1ccccc1)C(=O)N[C@@H](CCCN=C(N)N)C(=O)N1CCC[C@H]1C(=O)N[C@H](C)C(N)=O
Antiovulatory activity [13]: 0% | Antiovulatory activity [14]: 14%

CC(=O)N[C@H](Cc1c[nH]c2ccccc12)C(=O)N[C@H](Cc1ccccc1)C(=O)N[C@H](Cc1ccccc1)C(=O)N[C@@H](CO)C(=O)N[C@@H](Cc1ccc(O)cc1)C(=O)N[C@H](CCCN=C(N)N)C(=O)N[C@@H](Cc1ccccc1)C(=O)N[C@@H](CCCN=C(N)N)C(=O)N1CCC[C@H]1C(=O)N[C@H](C)C(N)=O
Antiovulatory activity [5]: 0%

CC(=O)N[C@H](Cc1ccc2ccccc2c1)C(=O)N[C@H](Cc1ccc(Cl)cc1)C(=O)N[C@H](Cc1c[nH]c2ccccc12)C(=O)N[C@@H](CO)C(=O)N[C@@H](Cc1ccc(O)cc1)C(=O)N[C@H](CCCN=C(N)N)C(=O)N[C@@H](CC(C)C)C(=O)N[C@@H](CCCN=C(N)N)C(=O)N1CCC[C@H]1C(=O)N[C@H](C)C(N)=O (HELM PEPTIDE1{[ac].[O=C([C@@H](Cc1ccc2ccccc2c1)N[*:1])[*:2]].[O=C([C@@H](Cc1ccc(Cl)cc1)N[*:1])[*:2]].[dW].S.Y.[dR].L.R.P.[dA].[am]}$$$$V2.0)
Antiovulatory activity [15]: 77%

CC(=O)N[C@H](Cc1ccc2ccccc2c1)C(=O)N[C@H](Cc1ccccc1)C(=O)N[C@H](Cc1ccc(O)cc1)C(=O)N[C@@H](CO)C(=O)N[C@@H](Cc1ccc(O)cc1)C(=O)N[C@H](CCCN=C(N)N)C(=O)N[C@@H](Cc1ccccc1)C(=O)N[C@@H](CCCN=C(N)N)C(=O)N1CCC[C@H]1C(=O)N[C@H](C)C(N)=O
Antiovulatory activity [9]: 0%

CC(=O)N[C@H](Cc1ccc2ccccc2c1)C(=O)N[C@H](Cc1ccc2ccccc2c1)C(=O)N[C@H](Cc1ccccc1)C(=O)N[C@@H](CO)C(=O)N[C@@H](Cc1ccc(O)cc1)C(=O)N[C@H](CCCN=C(N)N)C(=O)N[C@@H](Cc1ccccc1)C(=O)N[C@@H](CCCN=C(N)N)C(=O)N1CCC[C@H]1C(=O)N[C@H](C)C(N)=O
Antiovulatory activity [5]: 100%

CCNC(=NCCCC[C@@H](NC(=O)[C@H](Cc1ccc(O)cc1)NC(=O)[C@H](CO)NC(=O)[C@@H](Cc1c[nH]c2ccccc12)NC(=O)[C@@H](Cc1ccc(Cl)cc1)NC(=O)[C@@H](Cc1ccc2ccccc2c1)NC(C)=O)C(=O)N[C@@H](Cc1ccccc1)C(=O)N[C@@H](CCCN=C(N)N)C(=O)N1CCC[C@H]1C(=O)N[C@H](C)C(N)=O)NCC (Ac-[d2Nal][dPhe(4-Cl)][dW]SY[d(hArg(Et2))]FRP[dA]-NH2)
Antiovulatory activity [1]: 63%

CC(=O)N[C@H](Cc1ccc(Cl)cc1)C(=O)N[C@H](Cc1ccc(Cl)cc1)C(=O)N[C@H](Cc1c[nH]c2ccccc12)C(=O)N[C@@H](CO)C(=O)N[C@@H](Cc1ccc(O)cc1)C(=O)N[C@H](Cc1ccccc1)C(=O)N[C@@H](Cc1ccccc1)C(=O)N[C@@H](CCCN=C(N)N)C(=O)N1CCC[C@H]1C(=O)N[C@H](C)C(N)=O
Antiovulatory activity [2]: 8%
